The results in this text go back to ChEMBL document CHEMBL2385076, “Discovery of 2-((1H-benzo[d]imidazol-1-yl)methyl)-4H-pyrido[1,2-a]pyrimidin-4-ones as novel PKM2 activators” (Bioorg Med Chem Lett, 2013).

Converted amounts (≈) assume the structure as drawn. The source made the active and inactive calls. The calls are words filed in the database; no cut-off is given here. Some results are limits rather than exact numbers.

The target in data set [1] is T1, Pyruvate kinase PKM (Homo sapiens, UniProt P14618). Put plainly: Activation of human PKM2 assessed as production of ATP at infinite concentration after 10 mins by lactate dehydrogenase-coupled enzyme assay relative to FBP. The essentials: (§1)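 Coupled to lactate dehydrogenase, NADH loss read as the drop in absorbance at 340 nm. Reaction: 2nM human PKM2 (cleaved N-term his, 1-531), 2 mM PEP, 0.35 mM NADH, 4 units/mL LDH in 50 mM Tris pH 7.5 with KCl and 5 mM MgCl2. Compound preincubated 10 minutes at 32 °C, then 0.5mM ADP starts the reaction. Duplicates; 10-point curves; asymptote max = % activation at infinite concentration.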
Target sequence in this assay (P14618 2-531 limits assumed): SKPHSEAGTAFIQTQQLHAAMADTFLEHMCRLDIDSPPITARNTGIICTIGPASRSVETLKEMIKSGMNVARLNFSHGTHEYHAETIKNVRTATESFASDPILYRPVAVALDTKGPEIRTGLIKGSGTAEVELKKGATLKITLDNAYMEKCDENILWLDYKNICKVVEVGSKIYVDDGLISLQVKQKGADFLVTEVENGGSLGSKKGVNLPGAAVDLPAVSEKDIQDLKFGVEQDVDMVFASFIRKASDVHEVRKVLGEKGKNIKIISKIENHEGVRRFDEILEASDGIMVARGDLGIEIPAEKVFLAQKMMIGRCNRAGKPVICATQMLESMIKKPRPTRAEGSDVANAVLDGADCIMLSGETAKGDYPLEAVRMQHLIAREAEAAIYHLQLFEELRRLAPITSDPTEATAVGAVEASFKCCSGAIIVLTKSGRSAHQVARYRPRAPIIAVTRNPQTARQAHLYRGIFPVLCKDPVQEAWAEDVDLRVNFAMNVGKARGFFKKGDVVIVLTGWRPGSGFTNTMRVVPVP

Data set [2] in a line: Passive permeability from apical to basolateral side of dog RRCK cells. To be noted: MDCK, read-out: permeability. The data set is classed as ADME, cell-based, Canis lupus familiaris, MDCKII-LE.
Data set [3] is described as follows: Intrinsic clearance in human liver microsomes. The class given is ADME, Microsome. To be noted: read-out: CLH. Background: Microsomes from liver hold many membrane-bound enzymes, among them those of drug oxidation.
Data set [4] can be described thus: Kinetic solubility of the compound at pH 7.4. The class given is physicochemical. The settings on record: buffer, read-out: Kinetic_solubility.
Data set [5] has as its target T1, Pyruvate kinase PKM. The experiment in a line: Activation of PKM2 in human Snu182 cells assessed as oxygen consumption rate at 10 uM after 18 hrs. The data set is classed as cell-based. An outline of the steps: (§2)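 Snu182 cells seeded at 12k/well in RPMI with 10% FBS and 2 mM glutamine, cultured overnight, then given 10 µM compound for 18 h at 37°C, 5% CO2. Medium switched to XF DMEM with 5 mM glucose plus 10 µM compound; OCR and ECAR measured on a Seahorse XF96 analyzer.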
Target sequence in this assay (P14618 2-531 limits assumed): as above

A further data set has as its system HT-29. The experiment in a line: Antiproliferative activity against human HT-29 cells at 10 uM after 5 days. The data set is classed as functional. To be noted: HT-29, 120 h. The essentials:
(§3)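 Cells plated in Optimem-GlutaMax medium and cultured overnight before exposure to 10 µM compound. Viability measured with CytoTox-Glo after 5 days of treatment.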

Another data set deals with SNU-182. The experiment in a line: Antiproliferative activity against human SNU182 cells at 10 uM after 5 days. The class given is functional, cell-based. An outline of the steps: as §3
In another data set the test system is JHH2. The experiment in a line: Antiproliferative activity against human JHH2 cells at 10 uM after 5 days. The class given is functional, cell-based. The essentials: as §3
The target in data set [6] is T1, Pyruvate kinase PKM. Put plainly: Activation of PKM2 in human Huh7 cells assessed as production of pyruvate and ATP by fluorescence assay. The data set is classed as cell-based, Huh-7. An outline of the steps:
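Huh7 hepatocellular carcinoma cells were treated with compound and lysed, and the lysate was given PEP and ADP. The pyruvate formed was oxidized by pyruvate oxidase, and the fluorescence, proportional to pyruvate, was read as cellular pyruvate kinase activity.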
Target sequence in this assay (P14618 whole entry): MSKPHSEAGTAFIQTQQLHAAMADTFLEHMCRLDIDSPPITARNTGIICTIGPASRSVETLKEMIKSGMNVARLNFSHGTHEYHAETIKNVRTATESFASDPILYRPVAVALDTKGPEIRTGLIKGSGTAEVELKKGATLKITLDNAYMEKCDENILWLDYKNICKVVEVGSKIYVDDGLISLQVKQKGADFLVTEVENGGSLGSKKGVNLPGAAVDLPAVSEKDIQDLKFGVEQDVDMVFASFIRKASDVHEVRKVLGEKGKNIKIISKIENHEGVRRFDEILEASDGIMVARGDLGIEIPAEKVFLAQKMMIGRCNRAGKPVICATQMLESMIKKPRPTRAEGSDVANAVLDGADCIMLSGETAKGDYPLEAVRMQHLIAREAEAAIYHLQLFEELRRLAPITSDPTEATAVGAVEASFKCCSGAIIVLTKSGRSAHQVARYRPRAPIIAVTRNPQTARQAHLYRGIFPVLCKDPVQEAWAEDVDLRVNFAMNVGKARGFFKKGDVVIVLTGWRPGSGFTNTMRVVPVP

Another data set has as its system HuH-1 (human). The experiment in a line: Antiproliferative activity against human HuH1 cells at 10 uM after 5 days.
Data set [7] has as its target T1, Pyruvate kinase PKM. Put plainly: Activation of PKM2 in human Snu182 cells assessed as extracellular acidification rate at 10 uM after 18 hrs. The class given is cell-based. The essentials:
as §2
Target sequence in this assay (P14618 2-531 limits assumed): as the sequence (P14618 2-531 limits assumed) above

The next data set has as its system SNU-449. Put plainly: Antiproliferative activity against human SNU449 cells at 10 uM after 5 days. The class given is functional, cell-based. An outline of the steps: as §3
Data set [8] deals with T1, Pyruvate kinase PKM. The experiment in a line: Activation of PKM2 in human Huh7 cells assessed as formation of enzyme tetramers. The data set is classed as cell-based. To be noted: Huh-7.
Target sequence in this assay (P14618 2-531 limits assumed): as above
For data set [9], the target named is T1, Pyruvate kinase PKM. Put plainly: Activation of human PKM2 assessed as production of ATP at 10 uM after 10 mins by lactate dehydrogenase-coupled enzyme assay. An outline of the steps:
as §1
Target sequence in this assay (P14618 2-531 limits assumed): as above

Data set [10] addresses T1, Pyruvate kinase PKM. The experiment in a line: Activation of human PKM2 assessed as production of ATP at 10 uM after 10 mins by high-throughput screening assay relative to control. The essentials:
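High-throughput screen in which PKM2 activity was read as ATP production by luminescence, reported as % activation at 10 µM.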
Target sequence in this assay (P14618 2-531 limits assumed): as above

As for `Cc1sc2nc(Cn3cnc4ccccc43)cc(=O)n2c1C`, on Pyruvate kinase PKM [1], the max activation stood at 160%. In addition, in [2], the Papp A→B is 22.9 ×10⁻⁶ cm/s. In addition, in data set [3], the microsomal CLint worked out at 12.5 µL/min/mg. Moreover, the solubility kinetic in data set [4] stood at 141 µM (≈ 43.8 µg/mL).

Turning to `CCc1nn2c(=O)cc(Cn3cnc4ccccc43)nc2s1`, at Pyruvate kinase PKM [1], the max activation came to 140%. The Papp A→B in data set [2] stood at 17.6 ×10⁻⁶ cm/s. Further, the microsomal CLint in data set [3] amounted to 8 µL/min/mg.

Regarding `CCc1ccc(C)n2c(=O)cc(Cn3cnc4ccccc43)nc12`, the max activation on Pyruvate kinase PKM [1] came out at 135%. In addition, the Papp A→B in [2] came out at 16.2 ×10⁻⁶ cm/s. The microsomal CLint in [3] was 184 µL/min/mg.

For `Cc1cn2c(=O)cc(Cn3cnc4ccccc43)nc2s1`, on Pyruvate kinase PKM [1], the max activation is 189%. In addition, the Papp A→B in data set [2] amounted to 14.3 ×10⁻⁶ cm/s. In addition, the microsomal CLint in [3] amounted to 8 µL/min/mg.

Turning to `O=c1cc(Cn2cnc3ccccc32)nc2ccc(Cl)cn12`, the max activation at Pyruvate kinase PKM [1] was 156%. Further, the Papp A→B in data set [2] stood at 22.2 ×10⁻⁶ cm/s. In addition, the microsomal CLint in data set [3] is below 8 µL/min/mg. Besides, the solubility kinetic in [4] is 558 µM (≈ 173 µg/mL).

Usually inhibition stands for how much of the control response was suppressed. Low values mean a response near the control, high ones a response far below the control. For orientation: EC50 means the concentration needed to bring the measured effect to its halfway point. As to `COc1cccc(NS(=O)(=O)c2cc3c(cc2Cl)NC(=O)CO3)c1`, the max activation on Pyruvate kinase PKM [1] was determined as 108%. For the same compound, the values for the Activity at Pyruvate kinase PKM [5] and at Pyruvate kinase PKM [7] were 85.7% and 91.4%, respectively. Besides, in [2], the Papp A→B came to 8.8 ×10⁻⁶ cm/s. Moreover, in the data set on HT-29, at 10 µM the inhibition was 26.8%. Also, the result in the data set on SNU-182, with JHH2, in the data set on HuH-1 (human) and with SNU-449 was inactive. In addition, the microsomal CLint in [3] stood at 22.4 µL/min/mg. Further, the EC50 at Pyruvate kinase PKM [6] turned out to be 22 nM. The solubility kinetic in data set [4] came to 8.6 µM (≈ 3.17 µg/mL). In addition, on Pyruvate kinase PKM [8], the result was Active.

Consider `O=c1cc(Cn2cnc3ccccc32)nc2scc(-c3ccccc3)n12`, for which the max activation on Pyruvate kinase PKM [1] was determined as 167%. Besides, the Papp A→B in [2] worked out at 11.5 ×10⁻⁶ cm/s. In data set [3], the microsomal CLint was found to be 8 µL/min/mg.

In the case of `Cc1ccn2c(=O)cc(Cn3cnc4ccccc43)nc2c1`, the max activation on Pyruvate kinase PKM [1] is 161%. The Papp A→B in [2] came to 21.3 ×10⁻⁶ cm/s. The microsomal CLint in [3] was 13.3 µL/min/mg. For the same compound, the solubility kinetic in data set [4] was found to be 586 µM (≈ 170 µg/mL).

For `COc1ccc2nc(Cn3cnc4ccccc43)cc(=O)n2c1`, the max activation on Pyruvate kinase PKM [1] worked out at 123%. Also, the Papp A→B in [2] was 25.8 ×10⁻⁶ cm/s. In addition, the microsomal CLint in data set [3] was below 8 µL/min/mg. Further, in data set [4], the solubility kinetic was found to be 580 µM (≈ 178 µg/mL).

Turning to `O=c1cc(Cn2cnc3ccccc32)nc2sccn12`, the max activation at Pyruvate kinase PKM [1] came out at 162%. Moreover, in data set [2], the Papp A→B was 17.3 ×10⁻⁶ cm/s. In data set [3], the microsomal CLint was determined as 8 µL/min/mg. In data set [4], the solubility kinetic was found to be 569 µM (≈ 161 µg/mL).

As to `Cc1ccc2nc(Cn3c(C)nc4ccccc43)cc(=O)n2c1`, on Pyruvate kinase PKM [9], the max activation is 73%.

Take `O=c1cc(Cn2cnc3ccccc32)nc2ccccn12`: the max activation at Pyruvate kinase PKM [1] stood at 161%.

Consider `Cc1csc2nc(Cn3cnc4ccccc43)cc(=O)n12`, for which the max activation at Pyruvate kinase PKM [1] worked out at 136%. Also, in data set [2], the Papp A→B is 23.4 ×10⁻⁶ cm/s. In addition, the microsomal CLint in data set [3] worked out at 8 µL/min/mg. Also, in [4], the solubility kinetic came out at 117 µM (≈ 34.7 µg/mL).

Consider `Cc1ccc2nc(Cn3c(Cc4ccccc4)nc4ccccc43)cc(=O)n2c1`, for which the max activation at Pyruvate kinase PKM [1] turned out to be 148%. For the same compound, the Activity on Pyruvate kinase PKM [10] amounted to 155%.

With `Cc1ccc2nc(Cn3cnc4ccccc43)cc(=O)n2c1`, the max activation at Pyruvate kinase PKM [1] was determined as 149%.

With `Cc1cccn2c(=O)cc(Cn3cnc4ccccc43)nc12`, the max activation on Pyruvate kinase PKM [1] is 172%. Further, the Papp A→B in [2] amounted to 24.2 ×10⁻⁶ cm/s. In [3], the microsomal CLint turned out to be 17.8 µL/min/mg. Further, the solubility kinetic in data set [4] was determined as 529 µM (≈ 154 µg/mL).
